Laboratory results published in ChEMBL document CHEMBL1155063 (Bioorg Med Chem, 2008).

Legend:
[1] = Cytotoxicity against human TERT immortalized BJ1 cells at 10 uM after 48 hrs by MTT assay relative to control; type: cell-based, BJ
Summary of the method: (§1)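 hTERT-immortalized BJ1 fibroblasts were grown in DMEM with 10% FCS, 1 mM pyruvate and 4 mM […]. Cells (about 2 × 10^3 per well) were seeded and held 24 h at 37 °C. Compounds were freshly dissolved in DMSO, diluted into medium and left on the cells 48 h. MTT was added for 4 h, then SDS/DMF lysis buffer for 16 h. Absorbance was read at 550 nm and expressed relative to untreated cells (100%).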

[2] = Cell viability of human H1299 cells at 1 uM after 48 hrs by MTT assay relative to control; conditions: NCI-H1299, 48 h
[3] = target: T1, Telomerase reverse transcriptase (Homo sapiens, UniProt O14746); experiment: Effect on human TERT expressed in BJ1 cells at 1 uM after 24 hrs by SEAP assay realtive to control; conditions: BJ
[4] = target: T1, Telomerase reverse transcriptase; experiment: Effect on human TERT expressed in H1299 cells at 10 uM after 24 hrs by SEAP assay relative to control
[5] = target: T1, Telomerase reverse transcriptase; experiment: Effect on human TERT expressed in BJ1 cells at 100 uM after 24 hrs by SEAP assay relative to control; conditions: BJ
[6] = target: T1, Telomerase reverse transcriptase; experiment: Effect on human TERT expressed in H1299 cells at 1 uM after 24 hrs by SEAP assay relative to control
[7] = Cytotoxicity against human TERT immortalized BJ1 cells at 1 uM after 48 hrs by MTT assay relative to control; type: cell-based, BJ; summary of the method: as §1
[8] = target: T1, Telomerase reverse transcriptase; experiment: Effect on human TERT expressed in BJ1 cells at 10 uM after 24 hrs by SEAP assay relative to control; conditions: BJ
[9] = target: T1, Telomerase reverse transcriptase; experiment: Effect on human TERT expressed in H1299 cells at 100 uM after 24 hrs by SEAP assay relative to control
[10] = Cytotoxicity against human TERT immortalized BJ1 cells at 100 uM after 48 hrs by MTT assay relative to control; type: cell-based, BJ; summary of the method: as §1
[11] = Cytotoxicity against human H1299 cells at 10 uM after 48 hrs by MTT assay realtive to control; type: functional; conditions: NCI-H1299, 48 h
Summary of the method: (§2)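 H1299 non-small-cell lung cells were kept in RPMI 1640 with 10% FBS and penicillin/streptomycin at 37 °C under 5% CO2. About 2 × 10^3 cells per well were pre-incubated for 24 h. Compound was added from freshly made DMSO solution diluted in complete medium and left for 48 h. MTT was then added for 4 h at 37 °C, followed by 20% SDS/50% DMF lysis buffer for 16 h at 37 °C, and absorbance read at 550 nm.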

[12] = Cytotoxicity against human H1299 cells at 100 uM after 48 hrs by MTT assay realtive to control; type: functional; conditions: NCI-H1299, 48 h; summary of the method: as §2

T1 sequence (O14746 whole entry): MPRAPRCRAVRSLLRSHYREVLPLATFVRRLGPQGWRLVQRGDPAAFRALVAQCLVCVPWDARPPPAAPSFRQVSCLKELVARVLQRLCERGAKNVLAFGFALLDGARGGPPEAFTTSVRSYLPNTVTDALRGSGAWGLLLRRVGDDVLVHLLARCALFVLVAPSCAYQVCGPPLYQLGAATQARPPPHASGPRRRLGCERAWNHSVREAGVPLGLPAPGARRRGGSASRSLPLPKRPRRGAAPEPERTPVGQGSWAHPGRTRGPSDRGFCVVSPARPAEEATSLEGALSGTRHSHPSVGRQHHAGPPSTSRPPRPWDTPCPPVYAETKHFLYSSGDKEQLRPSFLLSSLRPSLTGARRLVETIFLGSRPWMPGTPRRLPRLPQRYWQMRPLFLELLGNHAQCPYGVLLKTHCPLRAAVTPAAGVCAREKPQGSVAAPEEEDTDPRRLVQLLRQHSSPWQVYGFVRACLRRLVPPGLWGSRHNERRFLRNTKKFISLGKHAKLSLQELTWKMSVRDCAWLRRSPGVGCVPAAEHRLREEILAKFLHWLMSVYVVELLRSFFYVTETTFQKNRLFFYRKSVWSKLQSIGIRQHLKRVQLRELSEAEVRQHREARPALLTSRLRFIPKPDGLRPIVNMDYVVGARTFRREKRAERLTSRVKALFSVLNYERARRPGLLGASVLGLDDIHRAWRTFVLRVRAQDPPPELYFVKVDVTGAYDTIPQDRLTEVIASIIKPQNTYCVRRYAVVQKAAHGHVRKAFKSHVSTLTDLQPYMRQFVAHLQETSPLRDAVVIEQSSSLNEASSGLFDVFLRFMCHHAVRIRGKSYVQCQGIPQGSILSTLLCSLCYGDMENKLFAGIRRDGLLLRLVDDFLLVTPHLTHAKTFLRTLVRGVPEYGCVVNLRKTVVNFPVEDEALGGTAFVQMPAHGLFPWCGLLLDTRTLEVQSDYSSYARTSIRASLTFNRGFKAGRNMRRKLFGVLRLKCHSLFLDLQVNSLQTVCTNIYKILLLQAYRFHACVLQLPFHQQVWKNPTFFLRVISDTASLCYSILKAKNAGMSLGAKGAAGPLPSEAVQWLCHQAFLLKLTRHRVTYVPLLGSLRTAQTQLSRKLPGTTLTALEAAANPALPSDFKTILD

| residual activity [3] [%] | residual activity [4] [%] | residual activity [5] [%] | residual activity [6] [%] | residual activity [8] [%] | residual activity [9] [%] | SMILES | viability at 48 h, 10 µM [1] [%] | cell viability at 1 µM [2] [%] | viability at 48 h, 1 µM [7] [%] | viability at 48 h, 100 µM [10] [%] | viability at 10 µM [11] [%] | viability at 100 µM [12] [%] |
| --- | --- | --- | --- | --- | --- | --- | --- | --- | --- | --- | --- | --- |
| 79 | 28 | 45 | 73 | 55 | 21 | CC(C)NCC(=O)Nc1ccc2c(c1)C(=O)c1cc(NC(=O)CNC(C)C)ccc1C2=O | 41 | 78 | 89 | 39 | 26 | 6 |
|  | 48 |  | 88 |  | 30 | O=C(CN1CCCC1)Nc1ccc2c(c1)C(=O)c1cc(NC(=O)CN3CCCC3)ccc1C2=O | 60 | 99 | 99 | 39 | 52 | 23 |
| 78 | 95 | 51 | 90 | 64 | 85 | CCC(=O)Nc1ccc2c(c1)C(=O)c1cc(NC(=O)CC)ccc1C2=O | 57 | 70 | 77 | 48 | 38 | 35 |
| 88 | 33 | 111 | 56 | 95 | 22 | CCCCNCCC(=O)Nc1ccc2c(c1)C(=O)c1cc(NC(=O)CCNCCCC)ccc1C2=O | 70 | 82 | 80 | 40 | 52 | 14 |
| 27 | 26 | 80 | 77 | 24 | 20 | CCCCNCC(=O)Nc1ccc2c(c1)C(=O)c1cc(NC(=O)CNCCCC)ccc1C2=O | 41 | 91 | 103 | 43 | 17 | 15 |
| 74 | 79 | 43 | 89 | 92 | 61 | O=C(CCc1ccccc1)Nc1ccc2c(c1)C(=O)c1cc(NC(=O)CCc3ccccc3)ccc1C2=O | 44 | 102 | 89 | 44 | 94 | 76 |
|  | 72 |  | 89 |  | 60 | O=C(CN1CCNCC1)Nc1ccc2c(c1)C(=O)c1cc(NC(=O)CN3CCNCC3)ccc1C2=O | 85 | 88 | 88 | 76 | 85 | 88 |
| 83 | 38 | 40 | 73 | 44 | 26 | CC(C)CNCC(=O)Nc1ccc2c(c1)C(=O)c1cc(NC(=O)CNCC(C)C)ccc1C2=O | 37 | 108 | 107 | 39 | 39 | 11 |
|  | 40 | 135 | 72 | 69 | 36 | O=C(CCl)Nc1ccc2c(c1)C(=O)c1cc(NC(=O)CCl)ccc1C2=O | 89 | 58 | 105 | 88 | 5 | 1 |
|  | 94 |  | 94 |  | 87 | O=C(CCCl)Nc1ccc2c(c1)C(=O)c1cc(NC(=O)CCCl)ccc1C2=O | 65 | 77 | 77 | 39 | 44 | 29 |
| 90 | 35 | 17 | 60 | 41 | 34 | CCNCC(=O)Nc1ccc2c(c1)C(=O)c1cc(NC(=O)CNCC)ccc1C2=O | 56 | 52 | 72 | 37 | 24 | 3 |
| 26 | 61 | 116 | 90 | 131 | 37 | CCN(CC)CC(=O)Nc1ccc2c(c1)C(=O)c1cc(NC(=O)CN(CC)CC)ccc1C2=O | 67 | 101 | 116 | 50 | 47 | 25 |
|  | 75 |  | 87 |  | 63 | Nc1ccc2c(c1)C(=O)c1cc(N)ccc1C2=O | 83 | 90 | 95 | 80 | 80 | 65 |
| 14 | 93 | 22 | 96 | 14 | 80 | O=C1c2ccc(NC(=O)C3CCCCC3)cc2C(=O)c2cc(NC(=O)C3CCCCC3)ccc21 | 76 | 90 | 87 | 64 | 63 | 52 |
| 13 | 86 | 75 | 88 | 42 | 78 | O=C(CCCCl)Nc1ccc2c(c1)C(=O)c1cc(NC(=O)CCCCl)ccc1C2=O | 62 | 84 | 72 | 58 | 40 | 22 |
|  | 83 |  | 90 |  | 83 | CCCC(=O)Nc1ccc2c(c1)C(=O)c1cc(NC(=O)CCC)ccc1C2=O | 51 | 93 | 84 | 50 | 59 | 40 |
|  | 52 |  | 75 | 138 | 21 | CN1CCN(CCC(=O)Nc2ccc3c(c2)C(=O)c2cc(NC(=O)CCN4CCN(C)CC4)ccc2C3=O)CC1 | 80 | 95 | 95 | 61 | 80 | 39 |
|  | 44 |  | 73 |  | 24 | CCCNCC(=O)Nc1ccc2c(c1)C(=O)c1cc(NC(=O)CNCCC)ccc1C2=O | 44 | 89 | 96 | 42 | 54 | 14 |
|  | 92 | 36 | 104 | 72 | 85 | O=C(Nc1ccc2c(c1)C(=O)c1cc(NC(=O)c3ccccc3)ccc1C2=O)c1ccccc1 | 85 | 71 | 92 | 97 | 47 | 41 |
